Source: PubChem BioAssay (Johns Hopkins Ion Channel Center)
Hits are enriched below; roughly 3.8% of the tested compounds scored in any of these assays.
KCNQ1 pot: potentiators or activators of KCNQ1 channel, primary screen, cell-based, thallium flux, high-throughput | AID 2648, 2010 | hit rate 0.35% among 310,000 | B-score at 10 µM | CHO-K1 KCNQ1, thallium flux FluxOR fluorescence; hits give high values;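 active = fluorescence ratio B-score, a plate-corrected score, at least three library SD, with initial intensity B-score within 5 SD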
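Test system: CHO-K1 cells stably expressing KCNQ1 / Medium: assay buffer / Also added: depolarizing K+/Tl+ stimulus, K2SO4 and Tl2SO4 each 12.5 mM in 5x stock / Incubation: 90 min dye loading and 20 min compound exposure, both at room temperature / Signal: thallium influx via FluxOR fluorescence, kinetic imaging / Evaluation: B score of baseline-normalized fluorescence ratio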
hERG rescue: hERG rescue from dofetilide block, primary screen, cell-based, CHO-hERG, FluxOR thallium flux, dofetilide IC70 | AID 1511, 2009 | Voltage-gated inwardly rectifying potassium channel KCNH2 (Homo sapiens), Q12809 | activation (rescue from dofetilide block), less the hit threshold, % at 10 µM | hit rate 0.51% among 310,000 | dofetilide IC70 present;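 active = activation above the mean of controls blocked by dofetilide plus 5 SD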;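 also: thallium influx through hERG after potassium depolarization seen as dye fluorescence rise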
KCNK9 block: KCNK9 potassium channel inhibitors, primary screen, HEK293 cells, thallium flux; Potassium channel subfamily K member 9 (Homo sapiens), Q9NPC2; FluxOR thallium flux fluorescence; hits give low values; B-score at 10 µM; hit rate 1.2% among 310,000;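 active = ratio B-score over 3 SD below the library mean, with starting fluorescence within 5 SD of its mean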;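 also: negative B-score means less thallium flux so channel inhibition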
KCNK3 inh: human KCNK3 channel inhibitors, primary screen, CHO cells, FluxOR thallium flux, B-score; FluxOR fluorescence; hits give low values; Potassium channel subfamily K member 3 (Homo sapiens), O14649; B-score at 10 µM; hit rate 0.84% among 340,000;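 active = B-score under library mean minus 4 SD, starting fluorescence ratio at most library mean plus 5 SD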;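 also: more negative B-score means stronger inhibition of thallium flux through KCNK3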
Kir21 inh: inhibitors of mouse Kir2.1 inward-rectifier potassium channel; AID 1672, 2009; B-score at 10 µM; HEK293-Kir2.1, FluxOR thallium flux fluorescence; hits give low values; hit rate 0.85% among 310,000; Inward rectifier potassium channel 2 (Mus musculus), P35561;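 active = fluorescence ratio B-score at or below minus 3 SD of library scores, with starting-brightness B-score within 2 SD, cut at about -4.2 in these data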;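 also: channel flux triggered by added potassium and thallium sulfate stimulus; B-score of peak minus minimum fluorescence over baseline after thallium stimulus; more negative B-score means stronger Kir2.1 block with less thallium influx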
KCNQ1 block: inhibitors of human KCNQ1 channel, primary screen, cell-based, thallium flux, high-throughput | Potassium voltage-gated channel subfamily KQT member 1 (Homo sapiens), P51787 | CHO-K1 KCNQ1, FluxOR thallium flux fluorescence; hits give high values | B-score at 10 µM | hit rate 1.3% among 310,000 | AID 2642, 2010;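 active = compounds whose thallium flux B-score, printed positive for inhibition, exceeds three library SD while starting fluorescence stays within three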;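 also: channel opened by potassium depolarization with thallium stimulus after 20 min compound exposure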
KCNK3 inh conf: retest of human KCNK3 channel inhibitors, confirmation, CHO cells, FluxOR thallium flux, triplicate. FluxOR fluorescence; 0% buffer, 100% carvedilol maximal block. shares compounds with KCNK3 inh. ratio percent of control, % at 10 µM. hit rate 99% among 2,400;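 active = ratio percent of control, averaged over triplicates, above buffer control mean plus 5 SD, cut at about 64% in these data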;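 also: ratio is the fluorescence rise from min to max over baseline after thallium stimulus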
KCNK3 noninduced: thallium flux inhibition in non-induced cells, primary screen, counter-screen for KCNK3 inhibitor project, cell-based, non-induced KCNK3 line, FluxOR thallium, triplicate | shares compounds with KCNK3 inh | non-induced KCNK3 parental cells; hits give low values | thallium flux ratio (lower = more inhibition) at 10 µM | hit rate 40% among 2,400 | AID 651747, 2012;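 active = thallium flux ratio, averaged over three wells, more than 5 SD below the buffer control mean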;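 also: host cells are CHO cells without KCNK3 induction; ratio is peak minus trough fluorescence over baseline then normalized to buffer controls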
Active calls of the source: *; i = inactive; . = not tested or not shown.

SMILES	KCNQ1 pot	hERG rescue	KCNK9 block	KCNK3 inh	Kir21 inh	KCNQ1 block	KCNK3 inh conf	KCNK3 noninduced
O=C(Nc1cccc(Cl)c1)OC1CCCCc2cccnc21 (centres undefined)	i	-3.4	i	-9.34*	0.13	i	116.3*	i
CCCn1c(SCC(=O)N2CCc3ccccc32)n[nH]c1=O	.	.	.	i	.	.	.	.
C=CCn1c(Sc2ncc([N+](=O)[O-])s2)n[nH]c1=O	i	-12.0	i	-9.29*	0.12	7*	144.3*	0.0827*
CC(C)c1nnc(NC(=O)C2CCN(C(=O)Nc3ccccc3)CC2)s1	i	-5.4	i	i	0.62	i	.	.
CCOc1nc(SCCOc2ccccc2)nc(N(C)C)n1	i	-3.7	i	-9.64*	1.46	i	98.3*	i
CCN(CCCNC(=O)c1cc2c(-c3cccc(OC)c3)nn(C)c2s1)Cc1ccccc1	i	-13.4	i	i	-3.91	i	.	.
O=S(=O)(c1ccc(NC(=S)NN=Cc2ccccc2O)cc1)N1CCCCC1	.	.	.	i	.	.	.	.
COc1ccc2ccccc2c1CN1CCN(C(=O)c2ccco2)CC1	i	-1.2	i	-11*	-0.05	i	90.3*	i
Cc1csc(SCC(=O)NCc2ccccc2)n1	i	-9.8	i	i	0.57	i	.	.
Cc1cc(Br)ccc1NC(=O)CN(C)C(=O)CSCc1ccccc1	i	-10.4	i	i	-0.24	i	.	.
Cc1ccc(NC(=O)/C(=C/c2cccc([N+](=O)[O-])c2)NC(=O)C2CCCCC2)c(C)c1	i	-9.5	i	i	2.71	i	.	.
COCn1c(COc2ccc3ccccc3c2)nc2ccccc21	i	-8.3	i	-8.77*	-0.02	i	94.7*	i
Cn1c(NC(=O)c2ccccc2)cc(=O)n(C)c1=O	i	-9.2	i	i	-0.82	i	.	.
COc1ccc(CNc2nc(-c3ccccc3)nc3ccccc23)cc1OC	i	-6.3	i	-16.6*	0.65	i	114.0*	0.136*
CSC1=NSC2=NC(=O)/C(=C\c3coc4ccccc4c3=O)C(=N)N12	.	.	.	i	.	.	.	.
COc1ccc(F)cc1S(=O)(=O)N1CCN(c2ccccn2)CC1	i	-3.8	i	i	-0.89	i	.	.
CC(C)(C)c1cc(C(=O)NCCN2CCCC2)cc(C(C)(C)C)c1	i	-9.4	i	i	-1.02	i	.	.
COc1ccccc1NC(=O)C(C)N(C)Cc1ccc(Cl)s1 (centres undefined)	i	-8.4	-6.9*	i	-0.94	i	107.0*	0.156*
CCOC(=O)CCSc1nc(C(C)(C)C)cc(C(F)(F)F)c1C#N	i	-13.1	i	-8.86*	0	6*	131.0*	0.127*
O=C(CSc1ccc(Cl)cc1Cl)N1CCC(c2nc3ccccc3s2)CC1	i	-7.3	i	-14.7*	-1.27	i	123.7*	i
c1ccc(CN2CCC(Nc3nc(-c4cccs4)nc4ccccc34)CC2)cc1	i	-41.1	i	-10*	-1.01	i	126.0*	0.14*
CCSc1nnc(-c2cccc(S(=O)(=O)N(CC)CC)c2)n1Cc1ccccc1	i	-27.8	i	-9.82*	-0.35	i	93.0*	i
CCOc1cc(/C=C2\C(=O)ON=C2c2ccccc2)cc(Br)c1O	i	-31.7	i	-8.82*	-7.29*	6*	135.3*	0.0977*
COCCN(C(=O)COC(=O)/C=C/c1ccc2ccccc2n1)c1c(N)n(Cc2ccccc2)c(=O)[nH]c1=O	i	-10.3	i	-12.1*	-0.22	i	55.0*	i
O=S(=O)(Nc1ccccc1)C1CCCCC1	.	.	.	i	.	.	.	.
SMILES	KCNQ1 pot	hERG rescue	KCNK9 block	KCNK3 inh	Kir21 inh	KCNQ1 block	KCNK3 inh conf	KCNK3 noninduced
CCN(CC)CCCNc1oc(-c2ccccc2[N+](=O)[O-])nc1C#N	i	-5.8	i	i	-0.91	i	.	.
Cc1ccc(S(=O)(=O)N2CCCCC2)cc1NC(=O)Cn1ncc(Cl)c(Cl)c1=O	.	.	.	i	.	.	.	.
COc1ccc(N2CCN(C(=O)CSc3nc(C)cs3)CC2)cc1	i	-10.4	i	i	0.76	i	.	.
COC(=O)CCC(=O)N1CCC(CCC(=O)NCc2ccc(F)cc2)CC1	i	-8.4	i	i	0	i	.	.
CCOC(=O)c1c(CSCc2ccccc2)oc2ccc(O)c(CN(C)C)c12	i	-29.2	i	-9.28*	-2.78	i	122.7*	i
CC(C1CC1)N(Cc1ccccc1)C(=S)Nc1ccccc1 (centres undefined)	i	-7.7	i	-11.7*	-0.75	i	113.0*	i
CCOC(=O)CC1C(=O)NCCN1S(=O)(=O)c1cccc(C(F)(F)F)c1 (centres undefined)	i	-5.5	i	i	-1.82	i	.	.
CCOC(=O)c1nc(C)nc(Sc2n[nH]c(-c3cc(C(F)(F)F)cc(C(F)(F)F)c3)n2)c1C	i	-11.0	i	-9.4*	-0.29	6*	102.3*	0.117*
CC[C@H](C)/C=C(C)/C=C/C1=CC2=CC(=O)[C@]3(C)OC(=O)[C@@H](C(C)=O)[C@@H]3C2=CO1	i	-24.0	i	-9.02*	-1.66	6*	122.0*	0.0783*
Cc1ccc(-c2nnc(SCC(=O)NCC3CCCO3)nc2-c2ccc(C)cc2)cc1 (centres undefined)	.	.	.	i	.	.	.	.
CCCC(=O)Oc1c(S(=O)(=O)c2ccc(C)cc2)c(C)nn1C(C)(C)C	i	-12.5	i	-8.8*	-0.02	i	90.3*	i
Cc1cccn2c(=O)c3cc(C(=O)NCC4CCCO4)c(=N)n(C4CCCC4)c3nc12 (centres undefined)	i	-10.5	i	i	0.18	i	.	.
COc1cc(/C=C2/NC(=O)N(CC(=O)Nc3ccc(C)cc3)C2=O)ccc1Oc1ccc([N+](=O)[O-])cn1	i	-12.9	i	i	1.04	i	.	.
N#C/C(=C\c1c(N2CCN(Cc3ccccc3)CC2)nc2ccccn2c1=O)S(=O)(=O)c1ccccc1	i	-9.9	i	-8.96*	-0.17	i	103.0*	i
